Results on 54 molecules are retold here after ChEMBL document CHEMBL1155062, “Antileishmanial activity screening of 5-nitro-2-heterocyclic benzylidene hydrazides” (Bioorg Med Chem, 2008).

Each structure is given as a SMILES string. The source made the active and inactive calls. No cut-off for these calls is given here.

In this assay the test system is Leishmania donovani. Nature of the assay: Antileishmanial activity against Leishmania donovani promastigotes after 48 hrs by alamar blue assay. In kind it is functional, organism-based. The procedure, abridged:
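L. donovani promastigotes grown in RPMI 1640 with 10% fetal calf serum at 26 °C. A 3-day-old culture was diluted to 5 × 10⁵ promastigotes/mL. Drug dilutions were made directly in the cell suspension and incubated 48 h at 26 °C.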
With `CN(C)c1ccc(C(=O)N/N=C/c2ccc([N+](=O)[O-])s2)cc1`, the result was inactive.

In turn, `O=C(N/N=C/c1ccc([N+](=O)[O-])s1)c1ccc(Cl)c(Cl)c1` gave an IC50 of 0.41 µM and a concentration for an effect of 90% (IC90) of 0.87 µM.

In the case of `O=C(N/N=C/c1ccc([N+](=O)[O-])o1)c1ccc([N+](=O)[O-])c(O)c1`, the IC50 came to 9.9 µM and the concentration for an effect of 90% (IC90) was 48.9 µM.

For the molecule `O=C(N/N=C/c1ccc([N+](=O)[O-])o1)c1ccccc1`, inhibition was half-maximal at 11.2 µM (IC50) and the IC90 is 29.7 µM.

As for `O=C(N/N=C/c1ccc([N+](=O)[O-])s1)c1ccc([N+](=O)[O-])cc1`, the IC50 was determined as 2.81 µM and the 90% effect level (IC90) was put at 5.31 µM.

As to `COc1cc(C(=O)N/N=C/c2ccc([N+](=O)[O-])o2)ccc1[N+](=O)[O-]`, the half-inhibitory concentration (IC50) stood at 7.39 µM and the 90% effect level (IC90) was put at 20.2 µM.

As to `O=C(N/N=C/c1ccc([N+](=O)[O-])o1)c1ccc(F)c(Cl)c1`, it took 6.42 µM to reach half-maximal inhibition (IC50) and the IC90 worked out at 19.2 µM.

As to `O=C(N/N=C/c1ccc([N+](=O)[O-])o1)c1ccc(Cl)c([N+](=O)[O-])c1`, the outcome was inactive.

Consider `CN(C)c1ccc(C(=O)N/N=C/c2ccc([N+](=O)[O-])o2)cc1`, for which the result was inactive.

`N=C(N)c1ccc(OCCCCCOc2ccc(C(=N)N)cc2)cc1` [PENTAMIDINE] came in with an IC50 of 1.06 µM.

`O=C(N/N=C/c1ccc([N+](=O)[O-])o1)c1ccc([N+](=O)[O-])cc1` came in with an IC50 of 6.57 µM and an IC90 of 22.4 µM.

Take `O=C(N/N=C/c1ccc([N+](=O)[O-])o1)c1ccc(F)c(F)c1`: the IC50 was determined as 9.49 µM and it took 25.5 µM to reach the 90% level (IC90).

Regarding `O=C(N/N=C/c1ccc([N+](=O)[O-])s1)c1ccc([N+](=O)[O-])c(O)c1`, 5.45 µM corresponded to half-maximal inhibition (IC50) and the 90% effect level (IC90) was put at 18.4 µM.

As to `O=C(N/N=C/c1ccc([N+](=O)[O-])s1)c1ccc(C(F)(F)F)cc1`, the midpoint of inhibition, the IC50, lay at 0.82 µM and the 90% effect level (IC90) was put at 1.89 µM.

`O=C(N/N=C/c1ccc([N+](=O)[O-])s1)c1cccc(O)c1` showed an IC50 of 2.75 µM and an IC90 of 7.55 µM.

Molecule `O=C(N/N=C/c1ccc([N+](=O)[O-])o1)c1ccc(C(F)(F)F)cc1` showed an IC50 of 8.86 µM and an IC90 of 24.4 µM.

In turn, `Cc1ccc(C(=O)N/N=C/c2ccc([N+](=O)[O-])o2)cc1N` gave an IC50 of 0.62 µM and an IC90 of 2.88 µM.

Consider `Nc1cc(C(=O)N/N=C/c2ccc([N+](=O)[O-])o2)ccc1O`, for which the IC50 turned out to be 27 µM and the 90% effect concentration (IC90) is 97.5 µM.

Consider `O=C(N/N=C/c1ccc([N+](=O)[O-])s1)c1ccccc1`, for which the IC50 came out at 6.54 µM and the IC90 worked out at 25.4 µM.

As for `O=C(N/N=C/c1ccc([N+](=O)[O-])o1)c1ccc(O)cc1` [NIFUROXAZIDE], the midpoint of inhibition, the IC50, lay at 2.4 µM and the IC90 was 17.8 µM.

Molecule `O=C(N/N=C/c1ccc([N+](=O)[O-])o1)c1ccc(Cl)cc1` returned an IC50 of 7.83 µM and a concentration for an effect of 90% (IC90) of 23.8 µM.

`COc1ccc(C(=O)N/N=C/c2ccc([N+](=O)[O-])o2)cc1N` had an IC50 of 16.4 µM and an IC90 of 131 µM.

With `CN(C)c1cccc(C(=O)N/N=C/c2ccc([N+](=O)[O-])o2)c1`, the half-inhibitory concentration (IC50) came to 7.94 µM and the IC90 came to 24.2 µM.

`O=C(N/N=C/c1ccc([N+](=O)[O-])o1)c1cccc(Cl)c1` showed an IC50 of 7.83 µM and an IC90 of 24.2 µM.

In the case of `Cc1cccc(C(=O)N/N=C/c2ccc([N+](=O)[O-])s2)c1`, the midpoint of inhibition, the IC50, lay at 4.84 µM and the IC90 amounted to 19 µM.

On to `COc1cc(C(=O)N/N=C/c2ccc([N+](=O)[O-])s2)ccc1C`, for which half-maximal inhibition (IC50) was put at 2.19 µM and the IC90 is 4.39 µM.

`COc1cccc(C(=O)N/N=C/c2ccc([N+](=O)[O-])s2)c1` showed a concentration for half-maximal inhibition (IC50) of 8.52 µM and an IC90 of 32.8 µM.

On to `Cc1cccc(C(=O)N/N=C/c2ccc([N+](=O)[O-])o2)c1`, for which half-maximal inhibition (IC50) was put at 19.8 µM and the IC90 was > 36.6 µM.

With `Nc1ccc(C(=O)N/N=C/c2ccc([N+](=O)[O-])o2)cc1`, half-maximal inhibition (IC50) required 2.66 µM and it took 14.6 µM to reach the 90% level (IC90).

As to `NS(=O)(=O)c1cc(C(=O)N/N=C/c2ccc([N+](=O)[O-])o2)ccc1Cl`, half-maximal inhibition (IC50) was put at 38.5 µM and the IC90 was determined as 88.5 µM.

`O=C(N/N=C/c1ccc([N+](=O)[O-])o1)c1ccc(Cl)c(Cl)c1` yielded a half-inhibitory concentration (IC50) of 1.68 µM and a 90% effect concentration (IC90) of 26.9 µM.

As to `COc1cc(C(=O)N/N=C/c2ccc([N+](=O)[O-])o2)ccc1C`, the IC50 came to 8.9 µM and the IC90 was determined as 52.8 µM.

`COc1cc(C(=O)N/N=C/c2ccc([N+](=O)[O-])s2)ccc1[N+](=O)[O-]` gave an IC50 of 2 µM and an IC90 of 3.91 µM.

Molecule `Cc1ccc(C(=O)N/N=C/c2ccc([N+](=O)[O-])s2)cc1N` returned an IC50 of 2.24 µM and an IC90 of 4.7 µM.

Molecule `Cc1ccc(C(=O)N/N=C/c2ccc([N+](=O)[O-])s2)cc1` yielded an IC50 of 4.49 µM and an IC90 of 7.95 µM.

Consider `O=C(N/N=C/c1ccc([N+](=O)[O-])s1)c1ccc(F)c(F)c1`, for which half-maximal inhibition (IC50) was put at 2.15 µM and the 90% effect level (IC90) was put at 4.92 µM.

As for `NS(=O)(=O)c1cc(C(=O)N/N=C/c2ccc([N+](=O)[O-])s2)ccc1Cl`, the 50% inhibitory concentration (IC50) amounted to 8.06 µM and the IC90 is 17.2 µM.

On to `O=C(N/N=C/c1ccc([N+](=O)[O-])s1)c1ccc(Cl)cc1`, for which the concentration for half-maximal inhibition (IC50) was found to be 1.26 µM and the IC90 was found to be 4.84 µM.

For `O=C(N/N=C/c1ccc([N+](=O)[O-])o1)c1cccc(O)c1`, the IC50 came to 10.2 µM and the 90% effect concentration (IC90) turned out to be 28 µM.

`Cc1ccc(C(=O)N/N=C/c2ccc([N+](=O)[O-])o2)cc1`: half-maximal inhibition (IC50) required 11 µM and the IC90 stood at 28.6 µM.

In the case of `O=C(N/N=C/c1ccc([N+](=O)[O-])s1)c1cccc(Cl)c1`, the IC50 was found to be 2.74 µM and it took 6.78 µM to reach the 90% level (IC90).

Molecule `Cc1ccc(C(=O)N/N=C/c2ccc([N+](=O)[O-])s2)cc1O` gave an IC50 of 2.3 µM and an IC90 of 4.59 µM.

As to `COc1ccc(C(=O)N/N=C/c2ccc([N+](=O)[O-])s2)cc1N`, the IC50 was 4.69 µM and it took 18.3 µM to reach the 90% level (IC90).

The molecule `COc1cccc(C(=O)N/N=C/c2ccc([N+](=O)[O-])o2)c1` displayed a half-maximal inhibitory concentration (IC50) of 10.4 µM and a 90% effect concentration (IC90) of 26.6 µM.

In the case of `O=C(N/N=C/c1ccc([N+](=O)[O-])s1)c1cccc(C(F)(F)F)c1`, it took 3.79 µM to reach half-maximal inhibition (IC50) and the 90% effect level (IC90) was put at 6.41 µM.

The molecule `O=C(N/N=C/c1ccc([N+](=O)[O-])o1)c1cccc([N+](=O)[O-])c1` displayed an IC50 of 9.86 µM and an IC90 of 26 µM.

For `O=C(N/N=C/c1ccc([N+](=O)[O-])o1)c1cccc(C(F)(F)F)c1`, the half-inhibitory concentration (IC50) turned out to be 10.4 µM and the IC90 is 24.1 µM.

The molecule `O=C(N/N=C/c1ccc([N+](=O)[O-])s1)c1cccc([N+](=O)[O-])c1` showed an IC50 of 2.78 µM and an IC90 of 14.3 µM.

Take `CN(C)c1cccc(C(=O)N/N=C/c2ccc([N+](=O)[O-])s2)c1`: the result was inactive.

`COc1ccc(C(=O)N/N=C/c2ccc([N+](=O)[O-])s2)cc1` showed an IC50 of 7.21 µM and a 90% effect concentration (IC90) of 26.2 µM.

`COc1ccc(C(=O)N/N=C/c2ccc([N+](=O)[O-])o2)cc1` returned an IC50 of 8.99 µM and an IC90 of 25.9 µM.

Regarding `O=C(N/N=C/c1ccc([N+](=O)[O-])s1)c1ccc(O)cc1`, the IC50 is 0.89 µM and it took 4.46 µM to reach the 90% level (IC90).

Take `Nc1ccc(C(=O)N/N=C/c2ccc([N+](=O)[O-])s2)cc1`: the IC50 came out at 2.24 µM and the IC90 was > 34.5 µM.

On to `O=C(N/N=C/c1ccc([N+](=O)[O-])s1)c1ccc(F)c(Cl)c1`, for which the IC50 was found to be 1.92 µM and the 90% effect level (IC90) was put at 4.67 µM.

Usually IC50 stands for the concentration that gives 50% inhibition. Higher therefore signals lower potency. In general, IC90 refers to the concentration at which the effect reaches the 90% level. High values mean a need for much substance, low ones an effect from little substance.
